# Compounds with a hit are over-represented: about 1.5% of the library has one in this group of screens.
# NSD2 HMT inh: blocks human histone methyltransferase NSD2. inhibition, % at 12.5 µM. O96028. hit rate 0.54% among 310,000. NSD2 peptide methylation, AlphaScreen, 120 min
# Casp6 inh: caspase-6 (human) enzyme inhibition. P55212. AID 686996. hit rate 0.53% among 350,000. purified caspase-6, Z-VEID-R110 cleavage fluorescence. inhibition, % at 12.5 µM;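 active = mean inhibition across replicates at least about 35%, with every replicate also reaching that limit, limit read from the data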;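 note: 0% = median of neutral control wells and 100% = no fluorescence left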
# Target sequence (P55212 24-179 limits assumed): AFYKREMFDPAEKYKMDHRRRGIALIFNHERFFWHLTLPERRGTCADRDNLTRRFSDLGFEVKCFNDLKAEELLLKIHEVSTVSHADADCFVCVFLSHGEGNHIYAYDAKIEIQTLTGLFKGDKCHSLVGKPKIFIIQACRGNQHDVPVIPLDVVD
# Target sequence (P55212 194-293 limits assumed): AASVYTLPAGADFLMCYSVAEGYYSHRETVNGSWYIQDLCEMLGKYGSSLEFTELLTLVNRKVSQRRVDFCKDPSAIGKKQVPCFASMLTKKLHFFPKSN
# HCV NS3 hel inh: blocks Hepatitis C virus NS3 helicase unwinding. hit rate 0.56% among 290,000. inhibition, % at 10.9 µM. NS3 helicase DNA unwinding, Cy5 molecular beacon fluorescence. AID 1800;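 active = inhibition above the mean of all tested compounds plus 3 SD, set per campaign, cut at about 35% in these data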;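 note: 0% = DMSO wells and 100% = thioflavine S control wells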
#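 Assay system: hepatitis C virus NS3 helicase domain fragment enzyme. Also added: annealed dual-labelled DNA beacon duplex, ATP-started. Timing: 1 h reaction at 25 °C, ATP-initiated. Technique: Cy5 fluorescence at 0 and 60 min, beacon hairpin quenching. Evaluation: % inhibition of unwinding. Replication: one well per compound.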
# DNMT1 inh: DNMT1 (human) enzyme inhibition. inhibition (reported as % activation of signal), % at 10 µM. P26358. DNMT1 molecular beacon, Hinp1I cleavage, fluorescence. AID 588458. hit rate 0.83% among 360,000
# NS3 hel confirm: HCV NS3 helicase inhibition, confirmation assay; shares compounds with HCV NS3 hel inh; NS3 helicase DNA unwinding, Cy5 molecular beacon fluorescence; inhibition, % at 10.9 µM; hit rate 31% among 1,600; AID 1943;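 active = inhibition above the mean of all tested compounds plus 3 SD, cutoff set per campaign, cut at about 36% in these data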
# FID counter trip: displaces DNA intercalator in HCV helicase counter-screen; shares compounds with HCV NS3 hel inh; DNA fluorescent intercalator displacement, fluorescence; inhibition, % at 7.9 µM; hit rate 4% among 1,600; in the data active = inhibition above about 37%;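 note: 0% = vehicle and 100% = reference compound; higher means more displacement of ethidium bromide from the DNA hairpin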
# DNMT1 confirm: confirmation of human DNMT1 inhibitors; shares compounds with DNMT1 inh; hit rate 8% among 2,300; DNMT1 molecular beacon HinP1I cleavage, fluorescence; inhibition, % at 10 µM;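 active = average inhibition of at least 30% in the single-concentration confirmation test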
# DNMT1 interf: beacon fluorescence artifact counter-screen; DNMT1 molecular beacon spectral interference counterscreen, fluorescence 485/520; hit rate 1% among 2,300; activation (fluorescence interference), % at 10 µM; shares compounds with DNMT1 inh;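 active = activation of at least 30% at 10 µM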;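 note: DNMT1 catalytic domain with a HinP1I cleavage step and a FAM/dabcyl DNA beacon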
# CASP1 counter: blocks human caspase-1 in a selectivity counter-screen; shares compounds with Casp6 inh; purified caspase-1, Z-YVAD-R110 cleavage fluorescence; activity change, negative = inhibition, % at 35 µM; 100 tested, under 10 active; AID 743289;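 active = compounds lowering fluorescence whose fitted half-maximal concentration is no more than twice their top tested dose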
# AlphaScreen art: AlphaScreen assay artifact in NSD2 counter-screen; shares compounds with NSD2 HMT inh; AlphaScreen artifact counterscreen, preloaded methylated H4 peptide; AC35, µM (titrated, usually from 10 µM), inactives show at the highest dose activity change, negative = signal loss; hit rate 9.4% among 1,500; call rule not given here
# Active calls of the source: *; nt = no result shown; + = active, no number. Cut-off read from the data, not from the text of the source, unless noted: active = inhibition above about 50%; inactive = the rest.
SMILES,NSD2 HMT inh,Casp6 inh,HCV NS3 hel inh,DNMT1 inh,NS3 hel confirm,FID counter trip,AlphaScreen art,others
O=C1Nc2ccc(S(=O)(=O)NCc3ccco3)c3cccc1c23,135*,nt,19,63*,nt,nt,-2%,DNMT1 confirm=1;DNMT1 interf=78*
c1coc(-c2nc(-c3ccco3)c(-c3ccco3)nc2-c2ccco2)c1,149*,nt,116*,117*,93*,38*,-6%,
CO[C@H](CN(C)S(=O)(=O)c1ccc(Cl)cc1)[C@H](C)CN([C@@H](C)CO)S(=O)(=O)c1cccc(Cl)c1,nt,1,nt,nt,nt,nt,nt,
COc1cccc(-c2ccc([C@H]3[C@H](CO)N4C(=O)CN(C(=O)c5ccncc5)C[C@@H]34)cc2)c1,nt,2,nt,nt,nt,nt,nt,
CCOc1ccc(N(CC(=O)Nc2ccccc2Cl)S(C)(=O)=O)cc1,0,2,-7,0,nt,nt,nt,
O=C(O)c1cc(-c2ccco2)nn1-c1ccc(Cl)cc1,60*,50*,44*,96*,83*,7,-5%,DNMT1 confirm=12;DNMT1 interf=3
O=C(C[C@H]1C=C[C@H](NC(=O)c2cccnc2)[C@H](CO)O1)NCc1ccncn1,nt,1,nt,nt,nt,nt,nt,
COc1cc(NC(C)CCCN)c2ncccc2c1 (stereo not drawn),nt,91*,nt,-19,nt,nt,nt,CASP1 counter=1
CN(C)S(=O)(=O)c1cccc(NC(=O)COC(=O)/C=C/c2ccc(Br)o2)c1,-1,8,8,12,nt,nt,nt,
O=C(NC1CCCCC1)C(c1ccc(F)cc1)N(Cc1ccccc1)C(=O)CN1C(=O)c2ccccc2S1(=O)=O (stereo not drawn),0,nt,6,35,nt,nt,nt,
CC1(C)Cc2c(c(-c3ccco3)[nH]c(=O)c2C#N)CS1,94*,nt,44*,17,75*,7,0%,
CCc1noc(C)c1C(=O)Nc1ccc(C)c(S(=O)(=O)N2CCCCCC2)c1,-5,2,nt,-6,nt,nt,nt,
Cc1ccc(NS(=O)(=O)c2ccc(-c3ccc(=O)[nH]n3)o2)cc1,-4,-4,19,-2,nt,nt,nt,
O=C(CN(C(=O)c1csnn1)c1ccc(Cl)cc1)NC1CCCC1,-1,3,4,0,nt,nt,nt,
CCCOc1ccc(/C=c2\sc3nc(-c4ccco4)nn3c2=O)cc1OCC,2,nt,42*,73*,-12,-2,nt,DNMT1 confirm=3;DNMT1 interf=1
O=c1c(O)cccc2cc(O)c(O)c(O)c12,128*,98*,53*,95*,108*,13,1.6µM*,CASP1 counter=-10
COc1ccccc1N=Nc1ccc(O)c2ncccc12,94*,54*,41*,2,-19,3,-13%,
COc1ccc2c3c([nH]c2c1)[C@H](CO)N(C(=O)C1CCOCC1)CC31CCN(C(=O)NC(C)C)CC1,nt,3,nt,nt,nt,nt,nt,
COC(=O)COc1c(/C=C\c2nc(O)c([N+](=O)[O-])c(=O)[nH]2)cccc1OC,3,6,5,3,nt,nt,nt,
C[C@@H]1CN([C@H](C)CO)C(=O)Cc2cc(NC(=O)Nc3ccc4c(c3)OCO4)ccc2O[C@H]1CN(C)Cc1ccc(Oc2ccccc2)cc1,nt,-2,nt,nt,nt,nt,nt,
O=C(O)CCCN1C(=O)/C(=C/C=C/c2ccco2)SC1=S,110*,82*,73*,87*,76*,4,-13%,
O=C(O)CSc1cc(NS(=O)(=O)c2ccc(Br)cc2)c2ccccc2c1O,107*,95*,55*,23,70*,26,-6%,
CC(/C=C1\SC(=S)N(NS(=O)(=O)c2ccc(C)cc2)C1=O)=C\c1ccccc1,73*,0,43*,33,86*,1,-11%,

# Screening results as filed in PubChem.
